Here are results for 4 compounds from PMC11658390 (BMC Chemistry, 2024).

Test [1] concerns MCF-7 breast cancer cell line. Description: Anticancer screening, MTT assay. Format: cell-based, human. The essentials:
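MCF-7 cells were seeded at 10,000 cells/well and grown 24 h in DMEM with 10% FBS and 1% antibiotic at 37 °C, 5% CO2. They were then exposed for 24 h to a range of test compound concentrations prepared in incomplete medium. MTT was added at 250 µg/ml final for 2 h, the supernatant was removed, and formazan was dissolved in DMSO. Absorbance was read at 540 nm, in triplicate.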
On the technique in general: Tetrazolium assays rely on reduction of a dye to a coloured formazan, in cell work by metabolically active cells.

Test [2] deals with C. albicans (ATCC SC5314). In words: Antifungal activity, broth microdilution MIC. It is filed as cell-based. Background: In broth dilution the organism is exposed to a series of concentrations in liquid medium.
For another test, the target named is T1, DHFR (Homo sapiens, UniProt P00374).
T1 sequence (P00374 1-187): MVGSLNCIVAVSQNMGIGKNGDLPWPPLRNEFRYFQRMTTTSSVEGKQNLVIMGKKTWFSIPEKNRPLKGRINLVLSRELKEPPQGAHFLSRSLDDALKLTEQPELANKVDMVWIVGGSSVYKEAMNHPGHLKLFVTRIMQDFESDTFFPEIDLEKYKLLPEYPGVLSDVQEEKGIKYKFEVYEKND
Description: DHFR inhibition assay. Format: biochemical. The settings on record: from IC50 values.

Take `CC1CCC(C(C)C)C(OC(=O)C=Cc2ccc(O)c(O)c2)C1` (stereo not drawn) [CE3, 2-isopropyl-5-methylcyclohexyl 3-(3,4-dihydroxyphenyl)acrylate]: in test [1], the “Anticancer activity against MCF-7, in words” value is “moderate anticancer activity”. Further, in test [2], the “Inhibitory activity against fungal strain C. albicans, in words” value (shortened to “Inhibitory activity”) is on record as “moderate action”. In the case of `CC(C)NCC(COc1cccc2ccccc12)OC(=O)C=Cc1ccc(O)c(O)c1` (stereo not drawn) [CE11, 1-(isopropylamino)−3-(naphthalen-1-yloxy)propan-2-yl 3-(3,4-dihydroxyphenyl)acrylate], the “DHFR inhibitory potency relative to methotrexate” value at DHFR was “approximately four times more effective than methotrexate”. Turning to `O=C(C=Cc1ccc(O)c(O)c1)OCCc1ccccc1` [CE12, Phenethyl 3-(3,4-dihydroxyphenyl)acrylate], in test [2], the “Inhibitory activity” value is “moderate action”.

Turning to `Nc1ccccc1OC(=O)C=Cc1ccc(O)c(O)c1` [CE17, 2-aminophenyl 3-(3,4-dihydroxyphenyl)acrylate], the “Anticancer activity against MCF-7, in words” value in test [1] is “moderate anticancer activity”. Also, the “Inhibitory activity” value in test [2] is on record as “moderate action”.
